ChEMBL document CHEMBL1158349, “Synthesis and antimicrobial evaluation of 1-(benzofuran-2-yl)-4-nitro-3-arylbutan-1-ones and 3-(benzofuran-2-yl)-4,5-dihydro-5-aryl-1-[4-(aryl)-1,3-thiazol-2-yl]-1H-pyrazoles” (2009)

What was measured:
Format in all cases: functional
Settings in all cases: read-out: DIZ
Staphylococcus aureus = assay: Antibacterial activity against Staphylococcus aureus at 100 ug after 24 hrs by agar disc-diffusion method
How it was run: (§1)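 Agar disc-diffusion on nutrient agar. Sterile 6 mm filter-paper discs moistened with the test compound in DMSO were placed on plates seeded separately with each bacterium. Amoxicillin was the reference drug. Plates were incubated at 37 °C, and the growth-inhibition zone diameter was measured after 24 h.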

Bacillus subtilis = assay: Antibacterial activity against Bacillus subtilis at 100 ug after 24 hrs by agar disc-diffusion method; how it was run: as §1
Escherichia coli = assay: Antibacterial activity against Escherichia coli at 100 ug after 24 hrs by agar disc-diffusion method; how it was run: as §1
Candida albicans = assay: Antifungal activity against Candida albicans at 100 ug after 48 hrs by agar disc-diffusion method
How it was run: (§2)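 Disc diffusion on nutrient agar. Plates were inoculated separately with each fungus, then 6 mm paper discs wetted with the compound solution in DMSO were applied. Fluconazole was the reference drug. Plates were incubated at 37 °C, and inhibition-zone diameters were read after 48 h.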

Aspergillus niger = assay: Antifungal activity against Aspergillus niger at 100 ug after 48 hrs by agar disc-diffusion method; how it was run: as §2

Structure (SMILES) | zone of inhibition at 100 µg/disc (Staphylococcus aureus) [mm] | zone of inhibition at 100 µg/disc (Bacillus subtilis) [mm] | zone of inhibition at 100 µg/disc (Escherichia coli) [mm] | zone of inhibition at 100 µg/disc (Candida albicans) [mm] | zone of inhibition at 100 µg/disc (Aspergillus niger) [mm]
COc1ccc(C(CC(=O)c2cc3ccccc3o2)C[N+](=O)[O-])cc1 (stereo not given) | 0 | 0 | 12 | 25 | 0
NC(=S)N1N=C(c2cc3ccccc3o2)CC1c1ccc(Cl)cc1 (stereo not given) | 0 | 12 | 15 | 0 | 15
O=C(CC(C[N+](=O)[O-])c1ccccc1)c1cc2ccccc2o1 (stereo not given) | 0 | 0 | 12 | 30 | 0
c1ccc(-c2csc(N3N=C(c4cc5ccccc5o4)CC3c3ccccc3)n2)cc1 (stereo not given) | 17 | 0 | 25 | 0 | 0
Clc1ccc(C2CC(c3cc4ccccc4o3)=NN2c2nc(-c3ccccc3)cs2)cc1 (stereo not given) | 0 | 0 | 12 | 25 | 15
O=C(CC(C[N+](=O)[O-])c1ccc(Cl)cc1)c1cc2ccccc2o1 (stereo not given) | 0 | 0 | 12 | 20 | 15
Brc1ccc(-c2csc(N3N=C(c4cc5ccccc5o4)CC3c3ccccc3)n2)cc1 (stereo not given) | 0 | 0 | 0 | 0 | 0
NC(=S)N1N=C(c2cc3ccccc3o2)CC1c1ccccc1 (stereo not given) | 0 | 0 | 0 | 5 | 0
Clc1ccc(C2CC(c3cc4ccccc4o3)=NN2c2nc(-c3ccc(Br)cc3)cs2)cc1 (stereo not given) | 0 | 0 | 0 | 25 | 0
CC1(C)S[C@@H]2[C@H](NC(=O)[C@H](N)c3ccc(O)cc3)C(=O)N2[C@H]1C(=O)O [AMOXICILLIN] | 20 | 20 | 20 | – | –
OC(Cn1cncn1)(Cn1cncn1)c1ccc(F)cc1F [FLUCONAZOLE] | – | – | – | 20 | 20
